Test results from ChEMBL document CHEMBL3769316, “Discovery of novel heteroarylmethylcarbamodithioates as potent anticancer agents: Synthesis, structure-activity relationship analysis and biological evaluation” (Eur J Med Chem, 2016).
Calls of active or inactive are those of the source. No cut-off for these calls is given here.

Legend:
PC-3 [1] = experiment: Induction of apoptosis in human PC3 cells assessed as increase in early apoptotic cells after 48 hrs by annexin V-FITC/propidium iodide staining-based flow cytometry; assay type: functional, cell-based
In short: (§1)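 After 48 h exposure to graded concentrations, both floating and adherent cells were collected into binding buffer. They were stained with Annexin V-FITC plus PI for 15 min in the dark and analysed immediately by flow cytometry. Annexin V+/PI− cells were counted as early apoptotic and Annexin V+/PI+ cells as late apoptotic.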

PC-3 [2] = experiment: Induction of apoptosis in human PC3 cells assessed as increase in late apoptotic cells after 48 hrs by annexin V-FITC/propidium iodide staining-based flow cytometry; assay type: functional, cell-based; in short: as §1
PC-3 [3] = experiment: Induction of apoptosis in human PC3 cells assessed as chromatin condensation at 0.5 to 2 uM after 48 hrs by Hoechst 33342 staining-based fluorescence microscopy; assay type: functional, cell-based
In short: (§2)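 Cells were treated with graded concentrations for 48 h, washed with PBS and fixed in 4% paraformaldehyde for 15 min. They were then stained with Hoechst 33342 (10 µg/ml in PBS) for 10 min at room temperature. Nuclear morphology and chromatin condensation were imaged by fluorescence microscopy under UV illumination.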

PC-3 [4] = experiment: Induction of mitotic arrest in human PC3 cells assessed as increase in histone H3 phosphorylation at Ser10 at 0.5 to 4 uM after 24 hrs by Western blot method; assay type: functional, cell-based
In short: (§3)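 PC-3 cells were treated 24 h with compound (0.5-4 µM) or taxol (40 nM) as positive control, then lysed in RIPA with PMSF and protease inhibitors. Lysates were run on SDS-PAGE and transferred to PVDF, which was blocked with 5% milk for 1 h. Membranes were probed overnight at 4 °C for MPM-2 (1:1000), phospho-H3 (1:600) or β-actin (1:1000), followed by HRP secondary and chemiluminescence.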

[5] = Cytotoxicity against human LO2 cells after 72 hrs by alamar blue assay; assay type: cell-based; settings: L02, 72 h
In short: (§4)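 Cells seeded and cultured overnight, then exposed to compound at varying concentrations for 72 h. Cells were then incubated 2-4 h in medium containing 10% Alamar blue, and fluorescence was read at ex 530/em 590 nm. Dose-response curves used at least five concentrations, and IC50 (50% growth inhibition) was taken from these curves. Culture was at 37 °C.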

[6] = Cytotoxicity against human Bel7402 cells after 72 hrs by alamar blue assay; assay type: functional, cell-based; settings: Bel-7402, 72 h; in short: as §4
[7] = Cytotoxicity against human HCT8 cells after 72 hrs by alamar blue assay; assay type: functional, cell-based; settings: HCT-8, 72 h; in short: as §4
NCI-H1299 = experiment: Cytotoxicity against human NCI-H1299 cells after 72 hrs by alamar blue assay; assay type: functional, cell-based; settings: NCI-H1299, 72 h; in short: as §4
SK-BR-3 = experiment: Cytotoxicity against human SK-BR-3 cells after 72 hrs by alamar blue assay; assay type: functional, cell-based; settings: SK-BR-3, 72 h; in short: as §4
NCI-H460 = experiment: Cytotoxicity against human NCI-H460 cells after 72 hrs by alamar blue assay; assay type: functional, cell-based; settings: NCI-H460, 72 h; in short: as §4
[8] = Cytotoxicity against human SW620 cells after 72 hrs by alamar blue assay; assay type: functional, cell-based; settings: SW-620, 72 h
In short: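 SW620 cells were kept at 37 °C in 100% air in Leibovitz's L-15 with 10% FBS, penicillin and streptomycin. After overnight seeding, cells were given at least five concentrations for 72 h. Cells were then incubated 2-4 h with 10% Alamar blue, and fluorescence was read at ex 530/em 590 nm. IC50 was interpolated from the dose-response curves.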

[9] = Cytotoxicity against human PC3 cells after 72 hrs by alamar blue assay; assay type: functional, cell-based; settings: PC-3, 72 h
In short: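 PC-3 cells were grown at 37 °C, 5% CO₂ in F-12K with 10% FBS, penicillin and streptomycin. They were seeded overnight and treated with at least five concentrations for 72 h. Alamar blue (10% in medium) was added for 2-4 h, and fluorescence was read at 530/590 nm. IC50 was taken from the dose-response curves.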

[10] = Cytotoxicity against human COLO205 cells after 72 hrs by alamar blue assay; assay type: functional, cell-based; settings: COLO 205, 72 h; in short: as §4
Bel-7402 [11] = experiment: Induction of apoptosis in human Bel7402 cells assessed as chromatin condensation at 1 to 4 uM after 48 hrs by Hoechst 33342 staining-based fluorescence microscopy; assay type: functional, cell-based; in short: as §2
PC-3 [12] = experiment: Induction of mitotic arrest in human PC3 cells assessed as increase in MPM-2 level at 0.5 to 4 uM after 24 hrs by Western blot method; assay type: functional, cell-based; in short: as §3
PC-3 [13] = experiment: Induction of cell cycle arrest in human PC3 cells assessed as accumulation at G2/M phase at 2 uM after 24 hrs by propidium iodide staining-based flow cytometry (reference value: 19.9%); assay type: functional
Bel-7402 [14] = experiment: Induction of cell cycle arrest in human Bel7402 cells assessed as accumulation at S phase at 2 uM after 24 hrs by propidium iodide staining-based flow cytometry (reference value: 47.24%); assay type: functional
PC-3 [15] = experiment: Induction of cell cycle arrest in human PC3 cells assessed as accumulation at S phase at 2 uM after 24 hrs by propidium iodide staining-based flow cytometry (reference value: 37.86%); assay type: functional
[16] = Cytotoxicity against human DU145 cells after 72 hrs by alamar blue assay; assay type: functional, cell-based; settings: DU-145, 72 h; in short: as §4
[17] = Cytotoxicity against HEK293T cells after 72 hrs by alamar blue assay; assay type: cell-based; settings: Homo sapiens, HEK-293T
Bel-7402 [18] = experiment: Induction of cell cycle arrest in human Bel7402 cells assessed as accumulation at G2/M phase at 2 uM after 24 hrs by propidium iodide staining-based flow cytometry (reference value: 16%); assay type: functional
[19] = Cytotoxicity against human HCT116 cells after 72 hrs by alamar blue assay; assay type: functional, cell-based; settings: HCT-116, 72 h; in short: as §4
Bel-7402 [20] = experiment: Induction of apoptosis in human Bel7402 cells assessed as increase in late apoptotic cells after 48 hrs by annexin V-FITC/propidium iodide staining-based flow cytometry; assay type: functional, cell-based; in short: as §1
NCI-H522 = experiment: Cytotoxicity against human NCI-H522 cells after 72 hrs by alamar blue assay; assay type: functional, cell-based; settings: NCI-H522, 72 h; in short: as §4
Bel-7402 [21] = experiment: Induction of cell cycle arrest in human Bel7402 cells assessed as accumulation at G0/G1 phase at 2 uM after 24 hrs by propidium iodide staining-based flow cytometry (reference value: 36.76%); assay type: functional
Bel-7402 [22] = experiment: Induction of apoptosis in human Bel7402 cells assessed as increase in early apoptotic cells after 48 hrs by annexin V-FITC/propidium iodide staining-based flow cytometry; assay type: functional, cell-based; in short: as §1
PC-3 [23] = experiment: Induction of cell cycle arrest in human PC3 cells assessed as accumulation at G0/G1 phase at 2 uM after 24 hrs by propidium iodide staining-based flow cytometry (reference value: 42.23%); assay type: functional
PC-3 [24] = experiment: Induction of mitotic arrest in human PC3 cells assessed as increase in supernumerary centrosome formation at 2 uM after 6 hrs using DAPI staining by immunofluorescence-based laser scanning confocal microscopy; assay type: functional, cell-based
In short: (§5)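 PC-3 cells on confocal dishes were exposed 6 h to compound (2 µM) or taxol (40 nM), then fixed in 4% paraformaldehyde overnight at 4 °C and blocked. They were stained overnight at 4 °C with anti-β-tubulin and anti-γ-tubulin (1:100 each), then 1 h with Alexa Fluor 488/647 secondaries, and co-stained for DNA. Spindles and centrosomes were imaged by confocal microscopy.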

MDA-MB-468 = experiment: Cytotoxicity against human MDA-MB-468 cells after 72 hrs by alamar blue assay; assay type: functional, cell-based; settings: MDA-MB-468, 72 h; in short: as §4
PC-3 [25] = experiment: Induction of mitotic arrest in human PC3 cells assessed as increase in multipolar spindle formation at 2 uM after 6 hrs using DAPI staining by immunofluorescence-based laser scanning confocal microscopy; assay type: functional, cell-based; in short: as §5

S=C(NCc1cccnc1)SCCc1nnc(-c2ccccc2)o1
Activity (PC-3 [1]): Dose-dependent effect
Activity (PC-3 [2]): Dose-dependent effect
Activity (PC-3 [3]): Active
Activity (PC-3 [4]): Active
IC50 [5]: 9.67 µM
IC50 [6]: 1.23 µM
IC50 [7]: 5.98 µM
IC50 (NCI-H1299): 1.89 µM
IC50 (SK-BR-3): 0.58 µM
IC50 (NCI-H460): 6.07 µM
IC50 [8]: 3.8 µM
IC50 [9]: 0.39 µM
IC50 [10]: 7.92 µM
Activity (Bel-7402 [11]): Active
Activity (PC-3 [12]): Active
Activity (PC-3 [13]): 51.1%
Activity (Bel-7402 [14]): 29.9%
Activity (PC-3 [15]): 26.46%
IC50 [16]: 3.34 µM
IC50 [17]: 14.6 µM
Activity (Bel-7402 [18]): 46.27%
IC50 [19]: 8.21 µM
Activity (Bel-7402 [20]): Dose-dependent effect
IC50 (NCI-H522): 2.16 µM
Activity (Bel-7402 [21]): 21.42%
Activity (Bel-7402 [22]): Dose-dependent effect
Activity (PC-3 [23]): 22.41%
Activity (PC-3 [24]): Active
IC50 (MDA-MB-468): 2.77 µM
Activity (PC-3 [25]): Active
